# Screening data (PubChem BioAssay)
# Most compounds without a hit are left out; they make up all but 5.6% or so of the library.
# CHOP inhibitor: inhibitors of CHOP induction in ER stress response | CHO-K1 CHOP-promoter luciferase, tunicamycin-induced, 15-18 h | inhibition, % at 10 µM | hit rate 3.8% among 220,000 | AID 2732;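 active = compounds that reduced the stress-induced luciferase reporter signal by more than about 70% of percent inhibition, limit read from the data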;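 also: 0% = tunicamycin plus vehicle and 100% = wells without tunicamycin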
# NR3A LBD binder: NR3A (human) ligand-binding domain modulation; NR3A LBD differential scanning fluorimetry, Tm shift; 0% = protein alone, 100% = glycine-bound protein; hit rate 2.5% among 340,000; Tm shift relative to glycine control, % at 25 µM; AID 1259313;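 active = melting temperature shift of at least 10% of the positive control shift, at one fixed dose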
# aDG glyco up: increases alpha dystroglycan glycosylation; activation, % at 10 µM; hit rate 0.22% among 360,000; Pro5-aDG cells, alpha-DG glycosylation AlphaScreen (IIH6); 0% Pro5, 100% B10-LARGE cell signal; AID 624168;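 active = activation of at least 8% versus controls, or a plate z-score of at least 8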;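 also: Pro5 are CHO cells carrying HIG-tagged alpha-DG that lacks glycosylation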
# XBP1 UPR activ: activators of adaptive arm of unfolded protein response (XBP1); CHO-XBP1 luciferase reporter, IRE1-XBP1 UPR activation, luminescence; percent of tunicamycin response, DMSO as zero; activation, % at 20 µM; hit rate 0.33% among 330,000;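 active = versus positive control, 20 µM dose yields 30% or more activation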;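 also: 100% = tunicamycin at 10 µg/mL and 0% = DMSO only wells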
#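 Material: CHO cell line with stable XBP1 luciferase reporter; schedule: 16-18 h cell attachment at 37 °C, then 6 h compound exposure; signal: glow luminescence from Steady-Glo reagent; medium: serum-containing F12 medium, 10% FBS; benchmarks: tunicamycin 10 µg/mL and vehicle-only wells; read-out: percent activation relative to tunicamycin reference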
# CHOP UPR activ: apoptotic UPR (CHOP) activation; CHO-CHOP luciferase reporter, luminescence; percent of tunicamycin response over DMSO baseline; activation, % at 10 µM; hit rate 0.34% among 330,000; AID 449763;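 active = at 10 µM dose, activation of 40% or more, normalized to positive control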;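 also: 100% = tunicamycin at 10 µg/mL and 0% = DMSO alone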
#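 Assay system: CHO-CHOP cells, stable luciferase reporter of PERK-eIF2a-CHOP signalling / Buffer or medium: F12 plus 10% serum / Compound dosing: one dose, 10 µM in 0.5% DMSO / Times: 6 h compound treatment, 37 °C / Technique: luciferase luminescence / Read-out: % reporter activation, DMSO baseline versus tunicamycin full activation / Benchmarks: tunicamycin and DMSO controls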
# MPTP inh: permeability transition pore inhibition; AID 602449; isolated mouse mitochondria, Ca2+ swelling absorbance, 30 min; hit rate 1.4% among 360,000; inhibition, % at 10 µM;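 active = inhibition of 50% or more, scaled per plate between neutral and stimulator controls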;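 also: 0% = DMSO wells given calcium and 100% = 1 mM EGTA wells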
# Numbers without * were called inactive; . = no result given.
SMILES,CHOP inhibitor,NR3A LBD binder,aDG glyco up,XBP1 UPR activ,CHOP UPR activ,MPTP inh
Cc1ccc(NC(=O)c2cc(-c3ccc(C)c(C)c3O)n[nH]2)cc1C,.,35*,0,-5,-2,8
O=C(Cn1nnc(-c2ccc([N+](=O)[O-])cc2)n1)NNC(=O)c1ccccc1,.,1,0,-3,5,-1
C#CCOCCOCCOCCNc1nc(N2CCN(C(=O)CCCCCCCCCCNC(=O)[C@@H](CCSC)n3cc(CCO)nn3)CC2)nc(N2CCN(C(=O)CCCCCCCCCCNC(=O)[C@H]([C@@H](C)CC)n3cc(CCCCCN)nn3)CC2)n1,.,17*,.,4,1,.
O=C(C[C@H]1C/C=C\C[C@H](NC(=O)OCC2c3ccccc3-c3ccccc32)C(=O)O[C@H](c2ccccc2)CNC1=O)N[C@H](CO)Cc1ccccc1,.,-1,5,-1,0,-2
CCN(CC(=O)Nc1ccc(NC(C)=O)cc1)C(=O)c1cc2c(s1)CCCCC2,.,0,0,0,0,-1
CC(C(=O)Nc1ccccc1)N(C)CCOc1ccc(Br)cc1 (stereo not given),84*,-26,0,2,-2,4
COc1cccc(/C=C/C(=O)OCC(=O)Nc2cccc(S(=O)(=O)NC3=NCCCCC3)c2)c1,.,2,0,0,0,0
O=C(O)/C=C/c1cccc(NC(=O)Nc2ccc([N+](=O)[O-])cc2)c1,.,18*,0,1,2,2
Cc1nn(-c2ccccc2)c(Cl)c1C(=O)Nc1nnc(C2CCCC2)s1,80*,3,0,-4,1,-1
CC(=O)Nc1ccc(C(=O)c2ccccc2)cc1,16,13*,0,0,-1,4
CCC(=O)Nc1ccc(/C(C)=N\NC(=O)c2ccc(C)s2)cc1,6,22*,0,-1,1,-1
CCc1c(C)nc(N2CCN(c3ccc(Cl)cc3)CC2)[nH]c1=O,.,1,1,-7,1,1
CCOC(=O)c1sc(N(Cc2ccccc2)C(=O)COC(=O)c2ccc(O)cc2)nc1C,12,29*,0,-6,2,6
CCOc1ccc2c(=O)c(Oc3ccccc3)c(C)oc2c1,76*,-11,0,-2,1,-1
CC(C)(C)OC(=O)NN1CC(=O)N2[C@@H](Cc3c([nH]c4ccccc34)C2(C)C)C1=O,.,1,0,-2,2,0
NC(N)=NS(=O)(=O)c1ccc(NC(=S)NC(=O)c2ccccc2)cc1,-4,-1,0,-2,0,1
COc1ccc(NC(=O)O/N=C/c2c(C)nn(C(C)(C)C)c2C)cc1,-13,-2,0,-3,0,2
Cn1ncc2c(Nc3ccc(Br)cc3)nc(Nc3ccc(Br)cc3)nc21,56,.,1,13,3,0
CC(C)(C)C1CCC(=NNS(=O)(=O)c2ccc(Br)cc2)CC1 (stereo not given),92*,-9,0,-2,0,6
COc1ccc(S(=O)(=O)N2CCSC2C)cc1C (stereo not given),.,2,0,-1,-1,1
COc1ccc(OC)c(-n2nnnc2SCC(=O)NCc2ccc3c(c2)OCO3)c1,17,11*,0,0,1,0
CCCCC(=O)N(C)c1c(C)nc2ccc(C(=O)N(CC)CCN(C)C)cn12,.,.,0,.,.,-1
O=C1C2ON(c3ccc(Cl)cc3)C(c3ccco3)C2C(=O)N1c1ccccc1 (stereo not given),74*,-14,0,0,0,-1
C(=N\Nc1nc2ccccc2[nH]1)/c1cccs1,-4,-7,0,-2,3,-3
COc1ccc2oc(C(=O)Nc3nc(C)cs3)c(C)c2c1,.,20*,0,0,5,1
SMILES,CHOP inhibitor,NR3A LBD binder,aDG glyco up,XBP1 UPR activ,CHOP UPR activ,MPTP inh
COC(=O)c1ccc(C2c3c(n[nH]c3C)C(=O)N2c2ccc(C)cc2)cc1 (stereo not given),12,35*,0,-2,-2,0
CS(=O)(=O)N1CCN(c2ccnc3cc(Cl)ccc23)CC1,21,0,0,-2,1,0
COc1ccc(CNC(=O)c2c(O)c3cccc4c3n(c2=O)CCC4)cc1OC,62,2,0,4,-5,-8
COC(=O)c1cc2occc2n1CC(=O)Nc1ccc(OC)c(OC)c1,12,-4,0,1,-1,0
Cc1ccc(C(=O)NC(C)C2CC3CCC2C3)c(C)c1 (stereo not given),.,0,0,-1,4,2
COc1ccc(/C=C2\SC(=O)N(CCC(=O)Nc3ccc(S(=O)(=O)Nc4nccs4)cc3)C2=O)cc1,15,11*,0,-2,-2,8
O=C(COc1ccccc1[N+](=O)[O-])Nc1ccccc1N1CCCC1,50,16*,0,-5,-1,6
O=C(O)c1cccc(N/N=C/c2cccc3ccccc23)c1,.,-2,0,-11,-8,0
CCOC(=O)C1(C)CCN1C(=O)c1cccc2ccccc12 (stereo not given),.,.,0,.,.,-1
CCOc1ccc(-c2nc(N)nc(C)c2-c2ccc(OC)c(OC)c2)c(O)c1,27,-1,0,-1,-1,0
Cc1nn(Cc2ccc(F)cc2)c2sc(C(=O)Nc3nccs3)cc12,93*,-21,0,-1,1,1
Cc1ccc2[nH]c(=O)c(C(c3nnnn3CC3CCCO3)N3CCCc4ccccc43)cc2c1 (stereo not given),53,19*,0,0,-1,1
CCc1cccc(CC)c1-n1c(SCC(=O)N2CCc3ccccc32)nc(O)cc1=O,.,1,0,-2,-1,-1
O=[N+]([O-])c1ccc(-c2nc(NCc3ccccc3)c3ccccc3n2)cc1,90*,50*,0,-2,2,45
CCOc1ccc(-c2nnn(CC(=O)Nc3cccc(OC)c3)n2)cc1OCC,49,-1,0,-2,-1,2
CC[C@H](NC(=O)CC[C@H]1O[C@@H](n2cnc3c(NC(=O)c4ccccc4)ncnc32)[C@H](O)[C@@H]1O)c1ccccc1,.,.,0,.,.,0
O=C1c2cccc3cccc(c23)C(=O)N1CCN1CCN(CC(O)COc2ccc3ccccc3c2)CC1 (stereo not given),16,0,0,-1,0,3
Cc1c(C(=O)N(C)CCCCN2CCOCC2)oc2c(F)cccc12,.,0,0,0,3,3
CC1CCN(Cc2c(C(=O)N/N=C/c3cccc(C(F)(F)F)c3)nnn2-c2nonc2N)CC1,.,16*,0,5,1,4
